Experiments:
[1] = target: T1, Melanocortin receptor 5 (Homo sapiens, UniProt P33032); assay: Agonist activity at EYFP-fused human MC5R expressed in HEK293 cells after 16 to 20 hrs by CRE-driven reporter assay; type: functional, cell-based
In short: (§1)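 HEK293 monoclonal lines carrying a single receptor/9×CRE-d2EYFP construct, selected with puromycin and FACS-sorted, kept in low-fluorescence DMEM. EYFP imaged with bright-field images, normalized to cell coverage, corrected for unstimulated cells and scaled to α-MSH maximum. Four-parameter fit constrained to minimum 0, at least three independent experiments.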

[2] = target: T2, Melanocortin receptor 4 (Homo sapiens, UniProt P32245); assay: Agonist activity at EYFP-fused human MC4R expressed in HEK293 cells assessed as increase in cAMP accumulation after 30 mins by luminescent enzymatic complementation based assay; type: functional, cell-based
[3] = target: T3, Melanocortin receptor 3 (Homo sapiens, UniProt P41968); assay: Agonist activity at EYFP-fused human MC3R expressed in HEK293 cells at 3000 nM after 16 to 20 hrs by CRE-driven reporter assay relative to alpha-MSH; type: functional, cell-based
In short: as §1, with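 “DMEM. Seeded at 50,000 cells/well and treated after 24 h for 16–20 h with 11-point 3-fold dilutions (3.3 μM to […]) in triplicate, vehicle 0.5% v/v DMSO.” for “DMEM.”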

[4] = target: T1, Melanocortin receptor 5; assay: Agonist activity at EYFP-fused human MC5R expressed in HEK293 cells at 3000 nM after 16 to 20 hrs by CRE-driven reporter assay relative to alpha-MSH; type: functional, cell-based
In short: as §1, with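 “DMEM. Seeded at 50,000 cells/well and treated after 24 h for 16–20 h with 11-point 3-fold dilutions (3.3 μM to […]) in triplicate, vehicle 0.5% v/v DMSO.” for “DMEM.”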

[5] = target: T3, Melanocortin receptor 3; assay: Agonist activity at EYFP-fused human MC3R expressed in HEK293 cells after 16 to 20 hrs by CRE-driven reporter assay; type: functional, cell-based; in short: as §1
[6] = target: T2, Melanocortin receptor 4; assay: Agonist activity at EYFP-fused human MC4R expressed in HEK293 cells after 16 to 20 hrs by CRE-driven reporter assay; type: functional, cell-based
[7] = target: T1, Melanocortin receptor 5; assay: Agonist activity at EYFP-fused human MC5R expressed in HEK293 cells after 16 to 20 hrs by CRE-driven reporter assay relative to alpha-MSH; type: functional, cell-based; in short: as §1
[8] = target: T3, Melanocortin receptor 3; assay: Agonist activity at EYFP-fused human MC3R expressed in HEK293 cells after 16 to 20 hrs by CRE-driven reporter assay relative to alpha-MSH; type: functional, cell-based; in short: as §1
[9] = target: T2, Melanocortin receptor 4; assay: Agonist activity at EYFP-fused human MC4R expressed in HEK293 cells assessed as increase in cAMP accumulation at 3000 nM after 30 mins by luminescent enzymatic complementation based assay relative to alpha-MSH; type: functional, cell-based
In short: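 MC4R-expressing HEK293 cells seeded at 50,000/well and switched after 24 h to HBSS with 500 μM IBMX. Ligand was added as 11-point series in triplicate for 30 min. Cells were lysed and incubated with enzyme fragments and substrate at room temperature in the dark for at least 4 h. Luminescence from enzyme complementation was background-corrected and normalized to the α-MSH maximum, with at least three independent experiments.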

[10] = target: T2, Melanocortin receptor 4; assay: Agonist activity at EYFP-fused human MC4R expressed in HEK293 cells at 3000 nM after 16 to 20 hrs by CRE-driven reporter assay relative to alpha-MSH; type: functional, cell-based
In short: as §1, with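 “DMEM. Seeded at 50,000 cells/well and treated after 24 h for 16–20 h with 11-point 3-fold dilutions (3.3 μM to […]) in triplicate, vehicle 0.5% v/v DMSO.” for “DMEM.”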

[11] = organism: Homo sapiens; assay: Selectivity ratio of EC50 for EYFP-fused human MC3R expressed in HEK293 cells to EC50 for EYFP-fused human MC4R expressed in HEK293 cells; type: cell-based

T3 sequence (P41968 whole entry, the tested form may be a part): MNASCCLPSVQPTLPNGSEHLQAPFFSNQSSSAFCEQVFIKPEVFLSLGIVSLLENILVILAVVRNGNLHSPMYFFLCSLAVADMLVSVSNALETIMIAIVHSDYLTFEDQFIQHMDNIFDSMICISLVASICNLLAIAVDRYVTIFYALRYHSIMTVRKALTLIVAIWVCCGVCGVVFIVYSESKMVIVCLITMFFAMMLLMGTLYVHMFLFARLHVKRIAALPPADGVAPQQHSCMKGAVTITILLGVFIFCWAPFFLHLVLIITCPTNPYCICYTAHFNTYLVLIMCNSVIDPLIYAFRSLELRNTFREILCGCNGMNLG
T2 sequence (P32245 whole entry, the tested form may be a part): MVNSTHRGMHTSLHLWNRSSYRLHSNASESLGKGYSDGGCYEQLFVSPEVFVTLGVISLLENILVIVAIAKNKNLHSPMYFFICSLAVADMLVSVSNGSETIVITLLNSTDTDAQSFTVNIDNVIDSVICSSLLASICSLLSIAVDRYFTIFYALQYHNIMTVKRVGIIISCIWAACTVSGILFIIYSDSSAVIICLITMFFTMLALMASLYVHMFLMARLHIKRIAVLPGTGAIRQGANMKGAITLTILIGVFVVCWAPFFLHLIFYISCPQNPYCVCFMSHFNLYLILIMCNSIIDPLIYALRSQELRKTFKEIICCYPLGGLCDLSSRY
T1 sequence (P33032 whole entry, the tested form may be a part): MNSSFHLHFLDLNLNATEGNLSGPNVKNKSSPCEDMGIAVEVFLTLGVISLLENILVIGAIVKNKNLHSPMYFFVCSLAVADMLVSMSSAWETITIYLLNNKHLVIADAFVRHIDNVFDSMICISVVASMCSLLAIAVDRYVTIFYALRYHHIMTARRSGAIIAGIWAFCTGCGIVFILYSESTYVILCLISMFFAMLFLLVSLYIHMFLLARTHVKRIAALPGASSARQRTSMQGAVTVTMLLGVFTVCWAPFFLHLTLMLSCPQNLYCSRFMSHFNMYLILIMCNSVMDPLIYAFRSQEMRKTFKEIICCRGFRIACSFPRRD

SMILES | EC50 [1] | EC50 [2] | Emax [3] | Emax [4] | EC50 [5] | EC50 [6] | Emax [7] | Emax [8] | Emax [9] | Emax [10] | Ratio EC50 [11]
CSCC[C@H](NC(=O)[C@@H]1Cc2cn(nn2)C[C@H](NC(=O)[C@@H](N)CCCCN)C(=O)N[C@@H](Cc2cnc[nH]2)C(=O)N[C@H](Cc2ccccc2)C(=O)N[C@@H](CCCCN)C(=O)N[C@@H](Cc2c[nH]c3ccccc23)C(=O)N1)C(=O)O | > 3000 nM | 124 nM | 40% | 13% | > 3000 nM | 12.7 nM | – | – | – | – | –
CSCC[C@H](NC(=O)[C@@H]1Cc2cn(nn2)C[C@H](NC(=O)[C@@H](N)CCCCN)C(=O)N[C@@H](Cc2cnc[nH]2)C(=O)N[C@H](C)C(=O)N[C@@H](CCCNC(=N)N)C(=O)N[C@@H](Cc2c[nH]c3ccccc23)C(=O)N1)C(=O)O | > 3000 nM | 943 nM | 33% | 8% | > 3000 nM | 112 nM | – | – | – | – | –
CSCC[C@H](NC(=O)[C@@H]1Cc2cn(nn2)C[C@H](NC(=O)[C@@H](N)CCCCN)C(=O)N[C@@H](Cc2cnc[nH]2)C(=O)N[C@H](Cc2ccccc2)C(=O)N[C@@H](C)C(=O)N[C@@H](Cc2c[nH]c3ccccc23)C(=O)N1)C(=O)O | > 3000 nM | 684 nM | 10% | 5% | > 3000 nM | 258 nM | – | – | – | – | –
CSCC[C@H](NC(=O)[C@@H]1Cc2cn(nn2)C[C@H](NC(=O)[C@@H](N)CCCCN)C(=O)N[C@@H](Cc2cnc[nH]2)C(=O)N[C@@H](Cc2ccccc2)C(=O)N[C@@H](CCCNC(=N)N)C(=O)N[C@@H](Cc2c[nH]c3ccccc23)C(=O)N1)C(=O)O | > 3000 nM | 792 nM | 32% | 1% | > 3000 nM | 678 nM | – | – | – | – | –
CC(=O)N[C@@H](CCCNC(=N)N)C(=O)N[C@H]1CSSC[C@@H](C(N)=O)NC(=O)[C@H](Cc2c[nH]c3ccccc23)NC(=O)[C@H](CCCNC(=N)N)NC(=O)[C@@H](Cc2ccccc2)NC(=O)[C@H](Cc2c[nH]cn2)NC(=O)[C@@H](C)NC1=O | 110 nM | – | – | – | – | – | – | – | – | – | –
CSCC[C@H](NC(=O)[C@@H]1Cc2cn(nn2)CCC[C@H](N)C(=O)N[C@@H](Cc2cnc[nH]2)C(=O)N[C@H](Cc2ccccc2)C(=O)N[C@@H](CCCNC(=N)N)C(=O)N[C@@H](Cc2c[nH]c3ccccc23)C(=O)N1)C(=O)O | > 3000 nM | 720 nM | 16% | 3% | > 3000 nM | 185 nM | – | – | – | – | –
CSCC[C@H](NC(=O)[C@@H]1Cc2cn(nn2)C[C@H](NC(=O)[C@@H](N)CCCCN)C(=O)N[C@@H](Cc2c[nH]c3ccccc23)C(=O)N[C@H](Cc2ccccc2)C(=O)N[C@@H](CCCNC(=N)N)C(=O)N[C@@H](Cc2cnc[nH]2)C(=O)N1)C(=O)O | > 3000 nM | > 3000 nM | 0% | 0% | > 3000 nM | > 3000 nM | – | – | 28% | 48% | –
CSCC[C@H](NC(=O)[C@@H]1Cc2cn(nn2)C[C@H](NC(=O)[C@@H](N)CCCCN)C(=O)N[C@@H](Cc2cnc[nH]2)C(=O)N[C@H](Cc2ccccc2)C(=O)N[C@@H](CCCNC(=N)N)C(=O)N[C@@H](Cc2csc3ccccc23)C(=O)N1)C(=O)O | > 3000 nM | 63.7 nM | – | 59% | 821 nM | 7.6 nM | – | 96% | – | – | –
CC[C@@H](C)[C@H]1NC(=O)[C@H](Cc2cnc[nH]2)NC(=O)[C@@H](NC(=O)[C@@H](N)CCCCN)Cn2cc(nn2)C[C@@H](C(=O)N[C@@H](CCSC)C(=O)O)NC(=O)[C@H](Cc2c[nH]c3ccccc23)NC(=O)[C@H](CCCNC(=N)N)NC1=O | > 3000 nM | > 3000 nM | 0% | 0% | > 3000 nM | > 3000 nM | – | – | 13% | 42% | –
CSCC[C@H](NC(=O)[C@@H]1Cc2cn(nn2)C[C@H](NC(=O)[C@@H](N)CCCCN)C(=O)N[C@@H](Cc2cnc[nH]2)C(=O)N[C@H](Cc2ccccc2)C(=O)N[C@@H](CCCNC(=N)N)C(=O)N[C@@H](C)C(=O)N1)C(=O)O | 809 to 3000 nM | > 3000 nM | 17% | 18% | 1910 to 3000 nM | > 3000 nM | – | – | 16% | 19% | –
CSCC[C@H](NC(=O)[C@@H]1Cc2cn(nn2)C[C@H](NC(=O)[C@@H](N)CCCCN)C(=O)N[C@@H](Cc2cnc[nH]2)C(=O)N[C@H](Cc2ccccc2)C(=O)N[C@@H](CCCN)C(=O)N[C@@H](Cc2c[nH]c3ccccc23)C(=O)N1)C(=O)O | > 3000 nM | 730 nM | 12% | 9% | > 3000 nM | 318 nM | – | – | – | – | –

Continued, in another order:

EC50 [1] | EC50 [2] | Emax [3] | Emax [4] | EC50 [5] | EC50 [6] | Emax [7] | Emax [8] | Emax [9] | Emax [10] | SMILES | Ratio EC50 [11]
375 nM | 28.8 nM | – | – | 633 nM | 2.8 nM | 130% | 104% | – | – | CSCC[C@H](NC(=O)[C@@H]1Cc2cn(nn2)C[C@H](NC(=O)[C@@H](N)CCCCN)C(=O)N[C@@H](C)C(=O)N[C@H](Cc2ccccc2)C(=O)N[C@@H](CCCNC(=N)N)C(=O)N[C@@H](Cc2c[nH]c3ccccc23)C(=O)N1)C(=O)O | –
635 nM | 17.9 nM | – | – | 162 nM | 2.3 nM | 126% | 107% | – | – | C[C@H](NC(=O)[C@@H]1Cc2cn(nn2)C[C@H](NC(=O)[C@@H](N)CCCCN)C(=O)N[C@@H](Cc2cnc[nH]2)C(=O)N[C@H](Cc2ccccc2)C(=O)N[C@@H](CCCNC(=N)N)C(=O)N[C@@H](Cc2c[nH]c3ccccc23)C(=O)N1)C(=O)O | –
916 nM | 9.6 nM | – | – | 160 nM | 3.2 nM | 106% | 112% | – | – | CSCC[C@H](NC(=O)[C@@H]1Cc2cn(nn2)[C@@H](CCCNC(=N)N)C(=O)N[C@@H](Cc2cnc[nH]2)C(=O)N[C@H](Cc2ccccc2)C(=O)N[C@@H](CCCNC(=N)N)C(=O)N[C@@H](Cc2c[nH]c3ccccc23)C(=O)N1)C(=O)O | –
299 nM | 9.2 nM | – | – | 123 nM | 1.8 nM | 120% | 105% | – | – | CSCC[C@H](NC(=O)[C@@H]1Cc2cn(nn2)C[C@H](NC(=O)[C@@H](N)CCCCN)C(=O)N[C@@H](Cc2cnc[nH]2)C(=O)N[C@H](Cc2ccccc2)C(=O)N[C@@H](CCCNC(=N)N)C(=O)N[C@@H](Cc2c[nH]c3ccccc23)C(=O)N1)C(=O)O | 70
137 nM | 2 nM | – | – | 19.4 nM | 1.4 nM | 123% | 111% | – | – | CSCC[C@H](NC(=O)[C@@H]1Cc2cn(nn2)C[C@H](NC(=O)[C@H](C)N)C(=O)N[C@@H](Cc2cnc[nH]2)C(=O)N[C@H](Cc2ccccc2)C(=O)N[C@@H](CCCNC(=N)N)C(=O)N[C@@H](Cc2c[nH]c3ccccc23)C(=O)N1)C(=O)O | –
752 nM | 43.3 nM | – | – | 291 nM | 11.4 nM | 85% | 102% | – | – | CSCC[C@H](NC(=O)[C@@H]1Cc2cn(nn2)C[C@H](NC(=O)[C@@H](N)CCCNC(=N)N)C(=O)N[C@@H](Cc2cnc[nH]2)C(=O)N[C@H](Cc2ccccc2)C(=O)N[C@@H](CCCNC(=N)N)C(=O)N[C@@H](Cc2c[nH]c3ccccc23)C(=O)N1)C(=O)O | –

— ChEMBL document CHEMBL4028868, “Click-Chemistry-Mediated Synthesis of Selective Melanocortin Receptor 4 Agonists” (J Med Chem, 2017)
